Data set [1] deals with T1, Cannabinoid receptor 1 (Homo sapiens, UniProt P21554). The note with it: CHO-K1.
The species entered for the next data set is Homo sapiens. In words: Selectivity ratio of Ki for CB2 receptor to Ki for human CB1 receptor.
Data set [2] has as its target T1, Cannabinoid receptor 1. Description: biochemical. The class given is cell-based, CHO-K1.
A further data set deals with Cannabinoid receptor 2 (Homo sapiens, UniProt P34972). Description: Displacement of [3H]CP55940 from CB2 receptor expressed in CHO-K1 cells. The class given is cell-based. A general note: In a radioligand displacement assay an active substance lowers the binding of a labelled ligand.
For another data set, the system named is MDCK. In words: Permeability from apical to basal side of MDCK cells expressing human mdr1 gene. The note with it: dog. The class given is ADME, cell-based, Canis lupus familiaris. Put shortly:
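MDCK-mdr1 cells grown 4 days to confluence on Transwell-type filters in DMEM/F12 with 10% FBS and antibiotics. Compound added apically at 3.16 μM in HBSS with 25 mM D-glucose, HEPES-buffered to pH 7.4; 1 hr at 37°C. Apical and basal samples collected and analysed by LC-MS/MS (MRM).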

In general, Ki refers to the equilibrium dissociation constant of an inhibitor or competing ligand from its target.
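For Ke in this document: antagonism measured as blockade of CP55940-evoked intracellular Ca2+ rise, read fluorometrically, in cells additionally carrying Galphaq16.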

Cannabinoid receptor 2, sequence (P34972 whole entry): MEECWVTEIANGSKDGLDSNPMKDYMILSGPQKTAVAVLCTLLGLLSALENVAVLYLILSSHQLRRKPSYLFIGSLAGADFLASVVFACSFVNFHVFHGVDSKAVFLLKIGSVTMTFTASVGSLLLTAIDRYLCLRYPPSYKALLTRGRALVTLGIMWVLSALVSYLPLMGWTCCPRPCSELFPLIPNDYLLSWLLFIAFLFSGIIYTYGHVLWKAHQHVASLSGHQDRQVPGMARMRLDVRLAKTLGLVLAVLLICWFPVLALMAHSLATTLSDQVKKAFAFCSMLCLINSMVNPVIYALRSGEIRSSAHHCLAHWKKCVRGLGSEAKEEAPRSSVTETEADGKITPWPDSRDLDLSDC
T1 sequence (P21554 whole entry): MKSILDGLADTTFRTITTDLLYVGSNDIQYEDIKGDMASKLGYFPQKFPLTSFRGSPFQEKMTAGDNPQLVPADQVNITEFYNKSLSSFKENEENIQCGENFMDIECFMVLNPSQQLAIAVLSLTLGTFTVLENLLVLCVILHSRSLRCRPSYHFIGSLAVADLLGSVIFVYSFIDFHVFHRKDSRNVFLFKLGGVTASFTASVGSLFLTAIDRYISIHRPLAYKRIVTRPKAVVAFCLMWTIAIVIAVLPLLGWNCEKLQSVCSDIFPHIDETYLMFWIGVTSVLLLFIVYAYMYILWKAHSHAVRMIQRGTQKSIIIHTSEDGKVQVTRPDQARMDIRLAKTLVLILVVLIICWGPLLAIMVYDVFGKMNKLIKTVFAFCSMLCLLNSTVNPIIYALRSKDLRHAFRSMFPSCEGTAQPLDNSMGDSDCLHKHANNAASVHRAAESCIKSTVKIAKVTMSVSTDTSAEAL

The compound `Cc1c(C(=O)NC2CCN(S(N)(=O)=O)CC2)nn(-c2ccc(Cl)cc2Cl)c1-c1ccc(Cl)cc1` came in with a Ke at Cannabinoid receptor 1 [1] of 592 nM.
At Cannabinoid receptor 1 [1], `CC(=O)N1CCC[C@@H](NC(=O)c2nn(-c3ccc(Cl)cc3Cl)c(-c3ccc(Cl)cc3)c2C)C1` displayed a Ke of 530 nM.
On the same count and under the same terms, next, `Cc1c(C(=O)N2CCC(NC(=O)Nc3ccc(C#N)cc3)(c3ccccc3)CC2)nn(-c2ccc(Cl)cc2Cl)c1-c1ccc(Cl)cc1`: above 10000 nM.
As for `CCCNC(=O)N1CCC[C@H](NC(=O)c2nn(-c3ccc(Cl)cc3Cl)c(-c3ccc(Cl)cc3)c2C)C1`, the Ratio Ki in the data set listed under Homo sapiens is 29. Further, the Ki at Cannabinoid receptor 1 [2] came out at 271 nM; at Cannabinoid receptor 2, 7800 nM. Further, on Cannabinoid receptor 1 [1], the Ke is 70 nM.
With `CCCCNC(=O)N1CCC[C@H](NC(=O)c2nn(-c3ccc(Cl)cc3Cl)c(-c3ccc(Cl)cc3)c2C)C1`, the Ke on Cannabinoid receptor 1 [1] was found to be 230 nM.
In the case of `CCNC(=O)N1CCC[C@@H](NC(=O)c2nn(-c3ccc(Cl)cc3Cl)c(-c3ccc(Cl)cc3)c2C)C1`, the Ke at Cannabinoid receptor 1 [1] came to 171 nM.
Take `CCCCNC(=O)N1CCC[C@@H](NC(=O)c2nn(-c3ccc(Cl)cc3Cl)c(-c3ccc(Cl)cc3)c2C)C1`: the Ratio Ki in the data set listed under Homo sapiens turned out to be 24. Further, the results for the inhibitory constant (Ki) on Cannabinoid receptor 1 [2] and at Cannabinoid receptor 2 were 125 nM and 3030 nM, respectively. The Ke at Cannabinoid receptor 1 [1] was determined as 118 nM.
Turning to `Cc1c(C(=O)N[C@H]2CCCN(C(=O)NC(C)C)C2)nn(-c2ccc(Cl)cc2Cl)c1-c1ccc(Cl)cc1`, the Ke on Cannabinoid receptor 1 [1] came to 265 nM.
As to `Cc1c(C(=O)N2CCC(NC(=O)Nc3ccc(F)cc3)(c3ccccc3)CC2)nn(-c2ccc(Cl)cc2Cl)c1-c1ccc(Cl)cc1`, the Ratio Ki in the data set listed under Homo sapiens is 33. Also, the Ki is 614 nM on Cannabinoid receptor 1 [2] and 20000 nM on Cannabinoid receptor 2. Further, the Ke at Cannabinoid receptor 1 [1] turned out to be 89 nM.
On the same counts, the results for `CCNC(=O)N1CCC(NC(=O)c2nn(-c3ccc(Cl)cc3Cl)c(-c3ccc(Cl)cc3)c2C)CC1` are 35, 165 nM, 5690 nM and 20.5 nM.
`Cc1c(C(=O)N2CCC(NC(=O)NC3CCCCC3)(c3ccccc3)CC2)nn(-c2ccc(Cl)cc2Cl)c1-c1ccc(Cl)cc1`: the Ratio Ki in the data set filed under Homo sapiens came to 25. Further, the inhibition constant Ki on Cannabinoid receptor 2 stood at 20000 nM. The compound further showed a Ke at Cannabinoid receptor 1 [1] of 12 nM.
On Cannabinoid receptor 1 [1], `Cc1c(C(=O)NC2CCN(C(N)=O)CC2)nn(-c2ccc(Cl)cc2Cl)c1-c1ccc(Cl)cc1` yielded a Ke of 4100 nM.
As for `Cc1c(C(=O)N[C@@H]2CCCN(C(=O)NC(C)C)C2)nn(-c2ccc(Cl)cc2Cl)c1-c1ccc(Cl)cc1`, the Ratio Ki in the data set listed under Homo sapiens came to 43. Moreover, the inhibition constant (Ki) came out at 97 nM on Cannabinoid receptor 1 [2] and 4130 nM on Cannabinoid receptor 2. In addition, at Cannabinoid receptor 1 [1], the Ke amounted to 31.3 nM.
In the case of `CCNC1(C(N)=O)CCN(C(=O)c2nn(-c3ccc(Cl)cc3Cl)c(-c3ccc(Cl)cc3)c2C)CC1`, in the data set listed under Homo sapiens, the Ratio Ki amounted to 28.3. The Ke at Cannabinoid receptor 1 [1] was determined as 91 nM.
`Cc1c(C(=O)N2CCC(NS(C)(=O)=O)(c3ccccc3)CC2)nn(-c2ccc(Cl)cc2Cl)c1-c1ccc(Cl)cc1` registered a permeability in the data set on MDCK of 3%. Also, in the data set listed under Homo sapiens, the Ratio Ki was found to be 5.6. The same compound had a Ke on Cannabinoid receptor 1 [1] of 3.5 nM.
For `Cc1c(C(=O)NCC2CCC(CNC(=O)NC(C)(C)C)CC2)nn(-c2ccc(Cl)cc2Cl)c1-c1ccc(Cl)cc1` (stereo not given), at Cannabinoid receptor 1 [1], the Ke is 150 nM.
For `Cc1c(C(=O)N2CCC(NC(=O)NC(C)C)(c3ccccc3)CC2)nn(-c2ccc(Cl)cc2Cl)c1-c1ccc(Cl)cc1`, the Ratio Ki in the data set listed under Homo sapiens was determined as 364. The Ke on Cannabinoid receptor 1 [1] was determined as 0.7 nM.
Compound `Cc1c(C(=O)NC2CCN(S(C)(=O)=O)CC2)nn(-c2ccc(Cl)cc2Cl)c1-c1ccc(Cl)cc1` gave a Ke at Cannabinoid receptor 1 [1] of 269 nM.
Same read-out and setting: with `Cc1c(C(=O)N[C@H]2CCCN(C(=O)NC(C)(C)C)C2)nn(-c2ccc(Cl)cc2Cl)c1-c1ccc(Cl)cc1` the figure was 206 nM; with `CCCCNC(=O)NCC1CCC(CNC(=O)c2nn(-c3ccc(Cl)cc3Cl)c(-c3ccc(Cl)cc3)c2C)CC1` (stereo not given), 274 nM.
In the case of `Cc1c(C(=O)NC2CCNCC2)nn(-c2ccc(Cl)cc2Cl)c1-c1ccc(Cl)cc1`, the Ke at Cannabinoid receptor 1 [1] amounted to 5120 nM.
Turning to `Cc1c(C(=O)N2CCC(N)(c3ccccc3)CC2)nn(-c2ccc(Cl)cc2Cl)c1-c1ccc(Cl)cc1`, in the data set filed under Homo sapiens, the Ratio Ki was found to be 10.8. Further, at Cannabinoid receptor 1 [1], the Ke worked out at 485 nM.
Regarding `CCCNC(=O)NC1(c2ccccc2)CCN(C(=O)c2nn(-c3ccc(Cl)cc3Cl)c(-c3ccc(Cl)cc3)c2C)CC1`, the Ratio Ki in the data set listed under Homo sapiens turned out to be 39. The Ke at Cannabinoid receptor 1 [1] came out at 0.4 nM.
For the compound `CCCNC(=O)N1CCC[C@@H](NC(=O)c2nn(-c3ccc(Cl)cc3Cl)c(-c3ccc(Cl)cc3)c2C)C1`, the Ratio Ki in the data set listed under Homo sapiens came out at 23. The values for the Ki on Cannabinoid receptor 1 [2] and on Cannabinoid receptor 2 were 134 nM and 3090 nM, respectively. Besides, the Ke at Cannabinoid receptor 1 [1] worked out at 27 nM.
Take `CC(=O)NC1(c2ccccc2)CCN(C(=O)c2nn(-c3ccc(Cl)cc3Cl)c(-c3ccc(Cl)cc3)c2C)CC1`: the Ratio Ki in the data set listed under Homo sapiens was found to be 3.4. In addition, the Ke on Cannabinoid receptor 1 [1] stood at 201 nM.
On Cannabinoid receptor 1 [1], `CCNC(=O)NCC1CCC(CNC(=O)c2nn(-c3ccc(Cl)cc3Cl)c(-c3ccc(Cl)cc3)c2C)CC1` (stereo not given) registered a Ke of 135 nM.
`Cc1c(C(=O)N[C@H]2CCCNC2)nn(-c2ccc(Cl)cc2Cl)c1-c1ccc(Cl)cc1`: the Ke on Cannabinoid receptor 1 [1] is 1880 nM.
Regarding `Cc1c(C(=O)N2CCC(C(=O)O)(c3ccccc3)CC2)nn(-c2ccc(Cl)cc2Cl)c1-c1ccc(Cl)cc1`, on Cannabinoid receptor 1 [1], the Ke stood at 1170 nM.
Consider `Cc1c(C(=O)N2CCC(NC(=O)Nc3ccc(N(C)C)cc3)(c3ccccc3)CC2)nn(-c2ccc(Cl)cc2Cl)c1-c1ccc(Cl)cc1`, for which the Ratio Ki in the data set filed under Homo sapiens was found to be 11. For the same compound, the Ki on Cannabinoid receptor 1 [2] stood at 1490 nM; on Cannabinoid receptor 2 it was 16300 nM. Moreover, the Ke at Cannabinoid receptor 1 [1] was found to be 264 nM.
The compound `CCCNC(=O)NCC1CCC(CNC(=O)c2nn(-c3ccc(Cl)cc3Cl)c(-c3ccc(Cl)cc3)c2C)CC1` (stereo not given) showed a Ke at Cannabinoid receptor 1 [1] of 486 nM.
The same measure, in the same setting: with `Cc1c(C(=O)NCC2CCC(CNC(=O)NC(C)C)CC2)nn(-c2ccc(Cl)cc2Cl)c1-c1ccc(Cl)cc1` (stereo not given) the figure was 351 nM; with `Cc1c(C(=O)N[C@H]2CCCN(C(=O)OC(C)(C)C)C2)nn(-c2ccc(Cl)cc2Cl)c1-c1ccc(Cl)cc1`, 842 nM.
As to `CC(=O)N1CCC(NC(=O)c2nn(-c3ccc(Cl)cc3Cl)c(-c3ccc(Cl)cc3)c2C)CC1`, the Ratio Ki in the data set listed under Homo sapiens worked out at 34.2. Besides, the values for the inhibition constant (Ki) on Cannabinoid receptor 1 [2] and on Cannabinoid receptor 2 were 65.3 nM and 2240 nM, respectively. Also, the Ke on Cannabinoid receptor 1 [1] is 195 nM.
As to `CCCNC(=O)N1CCC(NC(=O)c2nn(-c3ccc(Cl)cc3Cl)c(-c3ccc(Cl)cc3)c2C)CC1`, the Ratio Ki in the data set filed under Homo sapiens was determined as 46. Moreover, the values for the inhibition constant (Ki) at Cannabinoid receptor 1 [2] and at Cannabinoid receptor 2 were 184 nM and 8460 nM, respectively. Besides, on Cannabinoid receptor 1 [1], the Ke was determined as 66.5 nM.
Take `Cc1c(C(=O)N[C@@H]2CCCNC2)nn(-c2ccc(Cl)cc2Cl)c1-c1ccc(Cl)cc1`: on Cannabinoid receptor 1 [1], the Ke was determined as 1170 nM.
`CCNC1(C(N)=O)CCN(c2ncnc3c2nc(-c2ccccc2Cl)n3-c2ccc(Cl)cc2)CC1` [OTENABANT] had a permeability in the data set on MDCK of 90%.
In the case of `CCCCNC(=O)N1CCC(NC(=O)c2nn(-c3ccc(Cl)cc3Cl)c(-c3ccc(Cl)cc3)c2C)CC1`, the Ratio Ki in the data set listed under Homo sapiens was determined as 47. Also, the inhibitory constant (Ki) on Cannabinoid receptor 1 [2] was found to be 187 nM; on Cannabinoid receptor 2, 8720 nM. This compound also registered a Ke on Cannabinoid receptor 1 [1] of 78.1 nM.
On Cannabinoid receptor 1 [1], `Cc1c(C(=O)N[C@@H]2CCCN(C(=O)NC(C)(C)C)C2)nn(-c2ccc(Cl)cc2Cl)c1-c1ccc(Cl)cc1` showed a Ke of 268 nM.
On to `CCNC(=O)N1CCC[C@H](NC(=O)c2nn(-c3ccc(Cl)cc3Cl)c(-c3ccc(Cl)cc3)c2C)C1`, for which, on Cannabinoid receptor 1 [1], the Ke turned out to be 280 nM.
Consider `CCNC(=O)NC1(c2ccccc2)CCN(C(=O)c2nn(-c3ccc(Cl)cc3Cl)c(-c3ccc(Cl)cc3)c2C)CC1`, for which the Ratio Ki in the data set listed under Homo sapiens came to 12. The compound further came in with a Ke at Cannabinoid receptor 1 [1] of 10.8 nM.
